Measurements: ChEMBL document CHEMBL2412956, “Synthesis and biological activity evaluation of 5-pyrazoline substituted 4-thiazolidinones” (Eur J Med Chem, 2013)

Columns and labels:
[1] = tested on: Influenza A virus; assay: Antiviral activity against Influenza A virus (A/California/07/2009(H1N1)) infected in MDCK cells assessed as inhibition of virus-induced cytopathic effect by cell-based neutral red uptake assay; assay type: functional, organism-based
[2] = tested on: MDCK; assay: (§1) Cytotoxicity against MDCK cells; assay type: cell-based, Canis lupus familiaris; conditions: dog, mdck
Method in brief: (§2)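 Cytotoxicity was measured in uninfected wells run alongside the antiviral plates, across eight half-log dilutions in MEM. Cells were stained with neutral red, and the extracted dye was read at 540 nm. CC₅₀, the concentration giving 50% cytotoxicity, was obtained by regression, and values are reported in μM.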

[3] = Antiviral activity against SARS coronavirus Urbani infected in MDCK cells assessed as inhibition of virus-induced cytopathic effect by cell-based neutral red uptake assay; assay type: functional; conditions: Severe acute respiratory syndrome-related coronavirus
[4] = Selectivity index, ratio of CC50 for MDCK cells to EC50 for Influenza A virus (A/duck/Minnesota/1525/1981(H5N1)); assay type: toxicity, cell-based; conditions: dog, read-out: Ratio CC50/EC50
[5] = tested on: Influenza A virus; assay: Antiviral activity against Influenza A virus (A/duck/Minnesota/1525/1981(H5N1)) infected in MDCK cells assessed as inhibition of virus-induced cytopathic effect by cell-based neutral red uptake assay; assay type: functional, organism-based
[6] = Selectivity index, ratio of CC50 for MDCK cells to EC50 for Influenza A virus (A/California/07/2009(H1N1)); assay type: toxicity, cell-based; conditions: dog, read-out: Ratio CC50/EC50
[7] = Selectivity index, ratio of CC50 for MDCK cells to EC50 for Influenza B virus (B/Florida/4/2006); assay type: toxicity, cell-based; conditions: dog, read-out: Ratio CC50/EC50
[8] = tested on: Influenza A virus; assay: Antiviral activity against Influenza A virus (A/Perth/16/2009(H3N2)) infected in MDCK cells assessed as inhibition of virus-induced cytopathic effect by cell-based neutral red uptake assay; assay type: functional, organism-based
[9] = tested on: Influenza B virus; assay: Antiviral activity against Influenza B virus (B/Florida/4/2006) infected in MDCK cells assessed as inhibition of virus-induced cytopathic effect by cell-based neutral red uptake assay; assay type: functional; conditions: B/Florida/4/2006, MDCK
[10] = tested on: K562; assay: Cytotoxicity against human K562 cells assessed as cell growth at 10 uM after 48 hrs by SRB assay relative to control; assay type: functional; conditions: K562, 48 h, read-out: Activity
Method in brief: (§3)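 This was the NCI primary screen, with compound added once at 10⁻⁵ M and cultures incubated for 48 h. The endpoint was sulforhodamine B protein staining. Results are expressed as percent growth of treated cells relative to untreated control cells.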

[11] = tested on: T47D; assay: Cytotoxicity against human T47D cells assessed as cell growth at 10 uM after 48 hrs by SRB assay relative to control; assay type: functional; conditions: read-out: Activity
Method in brief: (§4)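 Single-dose NCI screen: compound at 10⁻⁵ M added to tumor cell cultures and incubated for 48 h. The SRB protein-binding dye end point was read spectrophotometrically. Results are percent growth of treated cells relative to untreated controls.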

[12] = tested on: CCRF-CEM; assay: Cytotoxicity against human CCRF-CEM cells assessed as cell growth at 10 uM after 48 hrs by SRB assay relative to control; assay type: functional; conditions: read-out: Activity; method in brief: as §3
[13] = tested on: UO-31; assay: Cytotoxicity against human UO31 cells assessed as cell growth at 10 uM after 48 hrs by SRB assay relative to control; assay type: functional; conditions: UO-31, 48 h, read-out: Activity; method in brief: as §4
[14] = tested on: Trypanosoma brucei brucei; assay: Antitrypanosomal activity against bloodstream form of Trypanosoma brucei brucei 90-13 assessed as parasite growth inhibition after 72 hrs by resazurin-based fluorescence assay; assay type: functional, organism-based; conditions: 90-13, 72 h
Method in brief: (§5)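 Bloodstream forms of strain 90-13 or Feo were grown in HMI9 with 10% FCS at 37 °C under 5% CO₂. Log-phase parasites were seeded at 10⁵ cells/ml and exposed for 72 h to 10–0.625 μg/ml drug from DMSO stocks, with DMSO as control. Resazurin was added at 45 μM final, and fluorescence was read 4 h later. IC₅₀ was taken from the dose–response curve as the mean of three independent experiments.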

[15] = tested on: Trypanosoma brucei gambiense; assay: Antitrypanosomal activity against bloodstream form of Trypanosoma brucei gambiense Feo assessed as parasite growth inhibition after 72 hrs by resazurin-based fluorescence assay; assay type: functional, organism-based; method in brief: as §5
[16] = Selectivity index, ratio of CC50 for MDCK cells to EC50 for Influenza A virus (A/Perth/16/2009(H3N2)); assay type: toxicity, cell-based; conditions: dog, read-out: Ratio CC50/EC50
[17] = tested on: HOP-92; assay: Cytotoxicity against human HOP92 cells assessed as cell growth at 10 uM after 48 hrs by SRB assay relative to control; assay type: functional; conditions: HOP-92, 48 h, read-out: Activity; method in brief: as §3
[18] = Selectivity index, ratio of CC50 for MDCK cells to EC50 for SARS coronavirus Urbani; assay type: toxicity, cell-based; conditions: dog, read-out: Ratio CC50/EC50
[19] = tested on: Trypanosoma cruzi; assay: Antitrypanosomal activity against […] form of Trypanosoma cruzi Y infected in monkey […] cells assessed as parasite growth inhibition after 15 hrs by trypan blue staining-based hemocytometric analysis; assay type: functional, organism-based
[20] = as §1; assay type: cell-based, Canis lupus familiaris; conditions: dog, MDCK cells; method in brief: as §2

Row | Structure (SMILES) | EC50 [1] | CC50 [2] | EC50 [3] | selectivity ratio [4] | EC50 [5] | selectivity ratio [6] | selectivity ratio [7] | EC50 [8] | EC50 [9] | further results
1 | CCN1CCN(CN2C(=O)SC(N3N=C(c4ccc5ccccc5c4)CC3c3ccc(Cl)cc3)C2=O)CC1 (configuration not stated) | 4.01 µM | 2.37 µM | > 16.8 µM | 1.4 | 4.38 µM | 1.1 | 2.1 | > 2.37 µM | 4.01 µM | –
2 | CC(=O)N1CCN(CN2C(=O)SC(N3N=C(c4ccc5ccccc5c4)CC3c3ccc(Cl)cc3)C2=O)CC1 (configuration not stated) | – | – | – | – | – | – | – | – | – | growth at 10 µM [10]: 76.4%
3 | COc1ccc(C2CC(c3ccc4ccccc4c3)=NN2C(=O)/C=C2\SC(=O)NC2=O)cc1 (configuration not stated) | – | – | – | – | – | – | – | – | – | growth at 10 µM [11]: 78.7%
4 | COc1ccc(NC(=O)CN2C(=O)S/C(=C\C(=O)N3N=C(c4ccc5ccccc5c4)CC3c3ccc(OC)cc3)C2=O)cc1 (configuration not stated) | – | – | – | – | – | – | – | – | – | growth at 10 µM [12]: 74.7%
5 | COc1ccc(C2CC(c3ccc4ccccc4c3)=NN2C2SC(=O)NC2=O)cc1 (configuration not stated) | 9.82 µM | 6.23 µM | > 23.5 µM | 1.6 | 7.9 µM | 1.1 | 1.8 | 4.31 µM | 4.55 µM | growth at 10 µM [13]: 77.5%; IC50 [14]: 13.9 µM; IC50 [15]: 6.66 µM; selectivity ratio [16]: 1.4
6 | O=C1NC(=O)C(N2N=C(c3ccc4ccccc4c3)CC2c2ccc(Cl)cc2)S1 (configuration not stated) | 4.27 µM | – | > 23.2 µM | 1.2 | 5.21 µM | 1 | 1.6 | 2.84 µM | 3.08 µM | growth at 10 µM [17]: 74.9%; selectivity ratio [16]: 1
7 | COc1ccc(C2CC(c3ccc4ccccc4c3)=NN2C2SC(=O)N(CC(=O)Nc3ccc(C)cc3)C2=O)cc1 (configuration not stated) | 142 µM | > 74.4 µM | > 313 µM | > 16.3 | 21.8 µM | 1.6 | 2.1 | 53.1 µM | 79.7 µM | growth at 10 µM [13]: 76.6%; selectivity ratio [16]: 1.4
8 | Cc1ccc(NC(=O)CN2C(=O)SC(N3N=C(c4ccc5ccccc5c4)CC3c3ccc(Cl)cc3)C2=O)cc1 (configuration not stated) | 54.5 µM | > 13.3 µM | > 351 µM | 1.1 | 51 µM | 1.3 | 1.3 | > 13.3 µM | 35.1 µM | IC50 [14]: 5.43 µM; IC50 [15]: 2.53 µM
9 | COc1ccc(NC(=O)CN2C(=O)SC(N3N=C(c4ccc5ccccc5c4)CC3c3ccc(Cl)cc3)C2=O)cc1 (configuration not stated) | 120 µM | > 25.6 µM | > 342 µM | 1.5 | 179 µM | 1.5 | 1.4 | 18.8 µM | 95.7 µM | IC50 [14]: 11.3 µM; IC50 [15]: 6.1 µM; selectivity ratio [16]: 1.3
10 | COc1ccc(C2CC(c3ccc4ccccc4c3)=NN2C2SC(=O)N(CN3CCCCC3)C2=O)cc1 (configuration not stated) | – | – | – | – | – | – | – | – | – | growth at 10 µM [17]: 69.5%
11 | COc1ccc(C2CC(c3ccc4ccccc4c3)=NN2C2SC(=O)N(CN3CCN(C(C)=O)CC3)C2=O)cc1 (configuration not stated) | – | – | – | – | – | – | – | – | – | growth at 10 µM [13]: 82.2%
12 | COc1ccc(C2CC(c3ccc4ccccc4c3)=NN2C2SC(=O)N(CN3CCN(Cc4ccccc4)CC3)C2=O)cc1 (configuration not stated) | 13.7 µM | 6.6 µM | 21.5 µM | – | > 24.8 µM | 1.1 | 1 | > 6.6 µM | 57.8 µM | growth at 10 µM [13]: 74.5%; selectivity ratio [18]: 1.6
13 | CCC1SC(N/N=C\CSc2ccccc2)=NC1=O (configuration not stated) | – | – | – | – | – | – | – | – | – | IC50 [19]: 0.3 µM
14 | N=C(N)c1ccc(OCCCCCOc2ccc(C(=N)N)cc2)cc1 [PENTAMIDINE] | – | – | – | – | – | – | – | – | – | IC50 [15]: 0.0053 µM
15 | NC(=O)c1ncn([C@@H]2O[C@H](CO)[C@@H](O)[C@H]2O)n1 [RIBAVIRIN] | 23.8 µM | – | – | – | 18.4 µM | – | – | 18.4 µM | – | CC50 [20]: > 324 µM
